The values below come from article PMC10842602 (Bioorganic & medicinal chemistry, 2023).

Format in all cases: cell-based
The target of data set [1] is T1, WT human SLACK (Homo sapiens, UniProt Q5JUK3).
T1 sequence (Q5JUK3 1-1235 isoform Q5JUK3-3): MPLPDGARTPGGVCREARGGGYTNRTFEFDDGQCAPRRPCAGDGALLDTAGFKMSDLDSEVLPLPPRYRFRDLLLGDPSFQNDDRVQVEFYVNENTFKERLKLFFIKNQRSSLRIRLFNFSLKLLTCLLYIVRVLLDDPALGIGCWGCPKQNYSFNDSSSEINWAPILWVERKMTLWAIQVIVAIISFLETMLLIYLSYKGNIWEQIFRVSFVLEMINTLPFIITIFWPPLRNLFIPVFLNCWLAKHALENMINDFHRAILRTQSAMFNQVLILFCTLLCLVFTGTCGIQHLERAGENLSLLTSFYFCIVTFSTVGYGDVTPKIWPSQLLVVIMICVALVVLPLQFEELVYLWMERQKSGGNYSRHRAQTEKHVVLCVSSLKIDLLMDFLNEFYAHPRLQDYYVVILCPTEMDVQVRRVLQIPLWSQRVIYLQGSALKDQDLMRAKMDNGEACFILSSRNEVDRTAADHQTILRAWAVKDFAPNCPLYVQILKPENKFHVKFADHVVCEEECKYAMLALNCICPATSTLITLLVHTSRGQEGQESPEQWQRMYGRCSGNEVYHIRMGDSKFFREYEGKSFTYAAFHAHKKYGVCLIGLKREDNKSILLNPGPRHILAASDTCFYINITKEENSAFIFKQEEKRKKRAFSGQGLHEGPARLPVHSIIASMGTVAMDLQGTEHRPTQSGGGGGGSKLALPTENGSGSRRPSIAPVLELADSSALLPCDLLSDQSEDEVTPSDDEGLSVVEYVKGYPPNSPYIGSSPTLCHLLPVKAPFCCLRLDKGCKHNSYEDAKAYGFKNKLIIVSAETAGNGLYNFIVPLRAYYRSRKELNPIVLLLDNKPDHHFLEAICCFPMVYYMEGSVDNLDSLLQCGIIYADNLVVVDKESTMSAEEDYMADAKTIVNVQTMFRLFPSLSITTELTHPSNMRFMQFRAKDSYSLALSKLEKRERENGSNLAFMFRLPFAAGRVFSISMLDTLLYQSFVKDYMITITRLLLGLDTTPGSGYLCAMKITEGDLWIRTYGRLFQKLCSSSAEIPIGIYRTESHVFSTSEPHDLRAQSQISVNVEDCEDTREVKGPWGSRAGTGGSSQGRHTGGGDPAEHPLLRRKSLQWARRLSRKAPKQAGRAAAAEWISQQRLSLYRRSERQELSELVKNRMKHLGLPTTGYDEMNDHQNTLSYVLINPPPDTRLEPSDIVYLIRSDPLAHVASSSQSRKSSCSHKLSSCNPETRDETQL
Briefly: Tl+ flux assay in HEK-293 cells stably expressing WT human SLACK. As to conditions: for IC50 / EC50: CRC. The procedure, abridged:
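Stably transfected HEK-293 cells expressing wild-type human SLACK; thallium flux read-out. IC50 or EC50 taken from concentration-response curves, and each compound classed as inhibitor, activator or not active. Efficacy is the response amplitude at 30 μM test compound, as a percentage of the maximum response to a reference SLACK inhibitor (for inhibitors) or loxapine (for activators).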

A further data set has as its target Maxi-K (Slo1 α1/β3) (Homo sapiens, UniProt Q12791). Briefly: Tl+ flux assay in HEK-293 cells expressing Maxi-K. The conditions noted are these: CRC.
Data set [2] has as its target T1, WT human SLACK. Briefly: Whole-cell voltage-clamp electrophysiology, automated patch clamp. The conditions noted are these: CRC, CHO cells expressing WT SLACK. The method in brief: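 CHO cells stably expressing wild-type human SLACK. Currents recorded in whole-cell voltage-clamp mode on an automated patch clamp platform. IC50 derived from concentration-response data for a selected subset of analogs.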
In general terms: In patch-clamp work, channel activity is measured electrically.

The target of the next data set is T2, human A934T SLACK (Homo sapiens, UniProt Q5JUK3, A915T).
T2 sequence (Q5JUK3 1-1235 isoform Q5JUK3-3 A934T): T1 sequence (Q5JUK3 1-1235 isoform Q5JUK3-3) with A934T
Briefly: Tl+ flux assay in HEK-293 cells expressing A934T SLACK. The conditions noted are these: CRC.

The target of the next data set is hERG (Homo sapiens, UniProt Q12809). Put plainly: Tl+ flux assay in HEK-293 stably expressing hERG. The conditions noted are these: 10 μM concentration. A general note: Block of hERG is tested as a sign of cardiac risk.
The mark [3] stands for this setting: IC50 for compounds of mode Inh (also cells printed Inactive).

Numbering of substitutions follows the chain as printed. Some results are limits rather than exact numbers.

Maxi-K (Slo1 α1/β3), sequence (Q12791 whole entry, species assumed): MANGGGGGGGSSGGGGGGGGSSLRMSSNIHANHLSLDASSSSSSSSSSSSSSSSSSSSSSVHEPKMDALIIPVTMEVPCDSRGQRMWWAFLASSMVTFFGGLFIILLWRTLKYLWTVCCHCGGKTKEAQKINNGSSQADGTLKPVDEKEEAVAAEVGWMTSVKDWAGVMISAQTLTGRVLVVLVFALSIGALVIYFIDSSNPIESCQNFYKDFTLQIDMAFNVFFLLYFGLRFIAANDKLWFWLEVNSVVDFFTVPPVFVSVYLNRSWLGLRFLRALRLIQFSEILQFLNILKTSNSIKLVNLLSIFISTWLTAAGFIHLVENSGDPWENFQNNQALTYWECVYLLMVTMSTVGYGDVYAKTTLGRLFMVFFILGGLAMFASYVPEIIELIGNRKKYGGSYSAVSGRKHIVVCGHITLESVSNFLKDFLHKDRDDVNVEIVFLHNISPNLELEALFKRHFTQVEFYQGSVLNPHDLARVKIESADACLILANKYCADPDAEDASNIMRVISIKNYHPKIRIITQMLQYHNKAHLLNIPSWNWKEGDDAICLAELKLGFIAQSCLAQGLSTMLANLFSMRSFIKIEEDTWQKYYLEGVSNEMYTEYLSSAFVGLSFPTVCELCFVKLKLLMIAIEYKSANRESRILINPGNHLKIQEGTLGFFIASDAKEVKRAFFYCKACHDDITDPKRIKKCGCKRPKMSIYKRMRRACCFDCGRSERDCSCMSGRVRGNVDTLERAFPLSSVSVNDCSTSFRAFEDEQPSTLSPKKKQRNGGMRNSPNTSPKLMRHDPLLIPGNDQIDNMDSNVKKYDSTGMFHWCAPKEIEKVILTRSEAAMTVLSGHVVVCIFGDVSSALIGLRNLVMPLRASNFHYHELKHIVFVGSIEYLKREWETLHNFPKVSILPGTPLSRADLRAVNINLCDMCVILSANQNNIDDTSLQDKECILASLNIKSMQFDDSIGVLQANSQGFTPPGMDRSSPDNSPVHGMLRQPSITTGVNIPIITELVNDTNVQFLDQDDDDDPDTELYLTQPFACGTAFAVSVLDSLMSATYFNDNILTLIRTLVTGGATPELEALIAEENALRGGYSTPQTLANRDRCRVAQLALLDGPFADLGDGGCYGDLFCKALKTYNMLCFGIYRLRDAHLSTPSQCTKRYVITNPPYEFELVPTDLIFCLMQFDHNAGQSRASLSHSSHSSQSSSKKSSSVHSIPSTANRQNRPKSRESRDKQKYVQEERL
Maxi-K (Slo1 α1/β3), sequence (Q9NPA1 whole entry partner, species assumed): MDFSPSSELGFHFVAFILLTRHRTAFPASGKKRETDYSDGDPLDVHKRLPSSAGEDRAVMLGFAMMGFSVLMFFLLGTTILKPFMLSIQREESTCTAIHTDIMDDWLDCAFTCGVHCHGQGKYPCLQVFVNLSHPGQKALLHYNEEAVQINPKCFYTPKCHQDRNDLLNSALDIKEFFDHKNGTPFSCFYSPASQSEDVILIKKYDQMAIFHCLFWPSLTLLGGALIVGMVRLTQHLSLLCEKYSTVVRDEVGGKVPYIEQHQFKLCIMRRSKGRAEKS
hERG, sequence (Q12809 whole entry): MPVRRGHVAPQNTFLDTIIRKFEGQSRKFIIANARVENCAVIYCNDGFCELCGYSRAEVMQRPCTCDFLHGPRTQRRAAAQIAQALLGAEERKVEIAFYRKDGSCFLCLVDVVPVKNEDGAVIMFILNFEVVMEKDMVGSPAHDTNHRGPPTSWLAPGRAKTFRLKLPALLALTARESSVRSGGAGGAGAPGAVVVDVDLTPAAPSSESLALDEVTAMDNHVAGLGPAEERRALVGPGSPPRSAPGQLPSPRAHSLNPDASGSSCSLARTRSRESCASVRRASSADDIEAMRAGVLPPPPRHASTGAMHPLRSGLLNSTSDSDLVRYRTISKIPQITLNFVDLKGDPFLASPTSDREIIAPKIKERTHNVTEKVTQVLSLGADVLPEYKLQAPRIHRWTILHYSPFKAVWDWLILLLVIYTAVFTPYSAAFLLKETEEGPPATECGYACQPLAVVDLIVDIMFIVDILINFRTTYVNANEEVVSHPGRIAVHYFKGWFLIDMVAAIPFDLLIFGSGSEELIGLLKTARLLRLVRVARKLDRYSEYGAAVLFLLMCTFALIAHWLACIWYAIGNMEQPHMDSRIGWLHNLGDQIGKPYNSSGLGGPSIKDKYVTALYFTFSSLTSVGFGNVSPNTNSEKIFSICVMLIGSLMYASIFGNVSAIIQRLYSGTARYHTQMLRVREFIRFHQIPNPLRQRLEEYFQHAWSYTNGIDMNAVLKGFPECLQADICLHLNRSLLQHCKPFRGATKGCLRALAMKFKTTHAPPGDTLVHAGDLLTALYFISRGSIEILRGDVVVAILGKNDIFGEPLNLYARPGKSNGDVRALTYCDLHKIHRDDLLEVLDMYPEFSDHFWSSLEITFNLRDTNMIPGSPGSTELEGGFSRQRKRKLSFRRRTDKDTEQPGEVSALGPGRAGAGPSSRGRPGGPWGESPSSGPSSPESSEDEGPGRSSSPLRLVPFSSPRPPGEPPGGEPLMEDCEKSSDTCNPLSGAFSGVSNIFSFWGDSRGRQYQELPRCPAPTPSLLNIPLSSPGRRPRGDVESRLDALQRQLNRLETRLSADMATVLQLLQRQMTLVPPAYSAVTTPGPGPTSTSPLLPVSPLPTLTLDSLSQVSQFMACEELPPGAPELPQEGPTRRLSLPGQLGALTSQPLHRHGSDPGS

In the case of `CCOc1ccccc1S(=O)(=O)N1CC(c2nc(-c3ccsc3)no2)C1` [Compound 5, 5-(1-((2-Ethoxyphenyl)sulfonyl)azetidin-3-yl)-3-(thiophen-3-yl)-1,2,4-oxadiazole], the “IC50 / EC50” value against WT human SLACK [1] (setting [3]) was 2.1 µM. Further, at Maxi-K (Slo1 α1/β3), the “Maxi-K (Slo1 α1/β3) IC50” value is “inactive”. Moreover, the “IC50 (whole-cell EP)” value against WT human SLACK [2] is “submicromolar potency”.
Take `CC(C)Oc1ccccc1S(=O)(=O)N1CC(c2nc(-c3ccsc3)no2)C1` [Compound 27, 5-(1-((2-Isopropoxyphenyl)sulfonyl)azetidin-3-yl)-3-(thiophen-3-yl)-1,2,4-oxadiazole]: the “IC50 / EC50” value against WT human SLACK [1] (setting [3]) came out at 3.7 µM. For the same compound, the “Maxi-K (Slo1 α1/β3) IC50” value at Maxi-K (Slo1 α1/β3) was “inactive”.
Consider `CCOc1ccccc1S(=O)(=O)N1CC(c2nc(-c3ccc(F)cc3)no2)C1` [Compound 43, 5-(1-((2-Ethoxyphenyl)sulfonyl)azetidin-3-yl)-3-(4-fluorophenyl)-1,2,4-oxadiazole], for which the “IC50 / EC50” value against WT human SLACK [1] (setting [3]) was 3.2 µM. The “Maxi-K (Slo1 α1/β3) IC50” value on Maxi-K (Slo1 α1/β3) is “inactive”.
In the case of `CCOc1ccccc1S(=O)(=O)N1CC(c2nc(-c3ccc(F)cc3Cl)no2)C1` [Compound 58, 3-(2-Chloro-4-fluorophenyl)-5-(1-((2-ethoxyphenyl)sulfonyl)azetidin-3-yl)-1,2,4-oxadiazole], on WT human SLACK [1] (setting [3]), the “IC50 / EC50” value is 2.1 µM. For the same compound, the “Maxi-K (Slo1 α1/β3) IC50” value on Maxi-K (Slo1 α1/β3) was “inactive”. For the same compound, the “IC50 (whole-cell EP)” value against WT human SLACK [2] is given as “submicromolar potency”.
Consider `CCOc1ccccc1S(=O)(=O)N1CC(c2nc(-c3ccc(F)s3)no2)C1` [Compound 60, 5-(1-((2-Ethoxyphenyl)sulfonyl)azetidin-3-yl)-3-(5-fluorothiophen-2-yl)-1,2,4-oxadiazole], for which the “IC50 / EC50” value on WT human SLACK [1] (setting [3]) turned out to be 4.8 µM. Further, the “A934T IC50” value at human A934T SLACK is on record as “submicromolar potency”. In addition, the “Maxi-K (Slo1 α1/β3) IC50” value on Maxi-K (Slo1 α1/β3) is “inactive”. For the same compound, the “IC50 (whole-cell EP)” value against WT human SLACK [2] is reported as “submicromolar potency”.
For the compound `CCOc1ccccc1S(=O)(=O)N1CCC(c2nc(-c3ccc(F)cc3)no2)CC1` [Compound 76], the “IC50 / EC50” value at WT human SLACK [1] (setting [3]) was 4.9 µM. The “Maxi-K (Slo1 α1/β3) IC50” value at Maxi-K (Slo1 α1/β3) was “inactive”.
With `[2H]C([2H])([2H])C([2H])([2H])Oc1ccccc1S(=O)(=O)N1CC(c2nc(-c3ccc(F)cc3)no2)C1` [Compound 109, 5-(1-((2-(Ethoxy-d5)phenyl)sulfonyl)azetidin-3-yl)-3-(4-fluorophenyl)-1,2,4-oxadiazole], the “IC50 / EC50” value at WT human SLACK [1] (setting [3]) worked out at 5.4 µM. For the same compound, on Maxi-K (Slo1 α1/β3), the “Maxi-K (Slo1 α1/β3) IC50” value is “inactive”.
With `O=S(=O)(c1ccccc1OCC(F)(F)F)N1CC(c2nc(-c3ccc(F)cc3)no2)C1` [Compound 113, 3-(4-Fluorophenyl)-5-(1-((2-(2,2,2-trifluoroethoxy)phenyl)sulfonyl)azetidin-3-yl)-1,2,4-oxadiazole], the “IC50 / EC50” value at WT human SLACK [1] (setting [3]) was 8.8 µM. Further, the “Maxi-K (Slo1 α1/β3) IC50” value at Maxi-K (Slo1 α1/β3) was “inactive”.
Consider `O=S(=O)(c1ccccc1N1CCCC1)N1CC(c2nc(-c3ccc(F)cc3)no2)C1` [Compound 117, 3-(4-Fluorophenyl)-5-(1-((2-(pyrrolidin-1-yl)phenyl)sulfonyl)azetidin-3-yl)-1,2,4-oxadiazole], for which the “IC50 / EC50” value against WT human SLACK [1] (setting [3]) was found to be 8.9 µM.
The same measure, in the same setting: with `O=S(=O)(c1ccccc1N1CCCCC1)N1CC(c2nc(-c3ccc(F)cc3)no2)C1` [Compound 118, 3-(4-Fluorophenyl)-5-(1-((2-(piperidin-1-yl)phenyl)sulfonyl)azetidin-3-yl)-1,2,4-oxadiazole] the figure was above 10 µM.
As to `O=S(=O)(c1cccc2c1OCCC2)N1CC(c2nc(-c3ccc(F)cc3)no2)C1` [Compound 119, 5-(1-(chroman-8-ylsulfonyl)azetidin-3-yl)-3-(4-fluorophenyl)-1,2,4-oxadiazole], the “IC50 / EC50” value at WT human SLACK [1] (setting [3]) turned out to be 8.7 µM. Also, the “Maxi-K (Slo1 α1/β3) IC50” value at Maxi-K (Slo1 α1/β3) was “inactive”.
For `O=S(=O)(c1cccc2ccoc12)N1CC(c2nc(-c3ccc(F)cc3)no2)C1` [Compound 120, 5-(1-(Benzofuran-7-ylsulfonyl)azetidin-3-yl)-3-(4-fluorophenyl)-1,2,4-oxadiazole], the “IC50 / EC50” value against WT human SLACK [1] (EC50 for compounds of mode Act) is 2.3 µM.
For the compound `Cc1ccc2cccc(S(=O)(=O)N3CC(c4nc(-c5ccc(F)cc5)no4)C3)c2n1` [Compound 122, 3-(4-Fluorophenyl)-5-(1-((2-methylquinolin-8-yl)sulfonyl)azetidin-3-yl)-1,2,4-oxadiazole], the “IC50 / EC50” value at WT human SLACK [1] (setting [3]) was determined as 1.1 µM. Also, the “A934T IC50” value on human A934T SLACK was “submicromolar potency”. Besides, the “Maxi-K (Slo1 α1/β3) IC50” value on Maxi-K (Slo1 α1/β3) is “inactive”. Also, the hERG activity result on hERG was “inactive”. Besides, the “IC50 (whole-cell EP)” value at WT human SLACK [2] is given as “submicromolar potency”.
Regarding `O=S(=O)(c1cccn2ccnc12)N1CC(c2nc(-c3ccc(F)cc3)no2)C1` [Compound 125], the “IC50 / EC50” value at WT human SLACK [1] (EC50 for compounds of mode Act) is above 10 µM.
The same measure, in the same setting: the same measure for `Cc1cn2cccc(S(=O)(=O)N3CC(c4nc(-c5ccc(F)cc5)no4)C3)c2n1` [Compound 126]: above 10 µM.
For the compound `O=S(=O)(c1cccn2ncnc12)N1CC(c2nc(-c3ccc(F)cc3)no2)C1` [Compound 129], on WT human SLACK [1] (EC50 for compounds of mode Act), the “IC50 / EC50” value was above 10 µM.
`Cc1nc2c(S(=O)(=O)N3CC(c4nc(-c5ccc(F)cc5)no4)C3)cccn2n1` [Compound 130]: the “IC50 / EC50” value against WT human SLACK [1] (EC50 for compounds of mode Act) was above 10 µM.
As for `O=S(=O)(c1cccn2cnnc12)N1CC(c2nc(-c3ccc(F)cc3)no2)C1` [Compound 132], at WT human SLACK [1] (EC50 for compounds of mode Act), the “IC50 / EC50” value was above 10 µM.
Consider `Cc1nnc2c(S(=O)(=O)N3CC(c4nc(-c5ccc(F)cc5)no4)C3)cccn12` [Compound 133], for which the “IC50 / EC50” value at WT human SLACK [1] (setting [3]) is “Inactive”. Also, the Mode entry at WT human SLACK [1] (Tl+ flux, HEK-293 cells expressing WT SLACK) is reported as “Inactive”.
